Measurements published in ChEMBL document CHEMBL1140381, “Design and studies of novel 5-substituted alkynylpyrimidine nucleosides as potent inhibitors of mycobacteria” (2005).
In brackets after ≈: the same amount, converted by molar mass.

Assays:
Assay type in all cases: functional
Mycobacterium avium [1] = assay: Inhibition of growth of Mycobacterium avium (ATCC 25291) was determined using microplate alamar blue assay at 2 ug/mL concentration with compound dissolved in DMSO
Mycobacterium avium [2] = assay: Minimum inhibitory concentration against Mycobacterium avium (ATCC 25291)
Summary of the method: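 Alamar blue microplate assay in 7H9GC. BCG or M. avium ATCC 25291 at 2.5 × 10⁵ CFU/mL final, exposed to compound at 100, 50, 10 and 1 µg/mL in triplicate. Reagent added after 6+ days once growth controls turned pink, read after 24 h visually and by fluorescence. MIC₉₀ taken as the lowest concentration giving ~90% growth inhibition.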

Mycobacterium avium [3] = assay: Inhibition of growth of Mycobacterium avium (ATCC 25291) was determined using microplate alamar blue assay at 50 ug/mL concentration with compound dissolved in DMSO
Summary of the method: (§1)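 MABA in 7H9GC medium; M. bovis BCG or M. avium ATCC 25291 frozen inocula at 2.5 × 10⁵ CFU/mL final, 100× DMSO stocks diluted into medium. Incubated 6 days, then alamar blue plus 20% Tween-80 added once bacteria-only wells turned pink, read 24 h later by fluorescence. % inhibition = […]. Triplicate wells, three experiments, mean reported.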

Mycobacterium avium [4] = assay: Inhibition of growth of Mycobacterium avium (ATCC 25291) was determined using microplate alamar blue assay at 100 ug/mL concentration with compound dissolved in DMSO; summary of the method: as §1
Mycobacterium avium [5] = assay: Inhibition of growth of Mycobacterium avium (ATCC 25291) was determined using microplate alamar blue assay at 10 ug/mL concentration with compound dissolved in DMSO; summary of the method: as §1

CC[C@H]1OC(=O)[C@H](C)[C@@H](O[C@H]2C[C@@](C)(OC)[C@@H](O)[C@H](C)O2)[C@H](C)[C@@H](O[C@@H]2O[C@H](C)C[C@H](N(C)C)[C@H]2O)[C@](C)(OC)C[C@@H](C)C(=O)[C@H](C)[C@@H](O)[C@]1(C)O [CLARITHROMYCIN]
inhibition at 2 µg/mL (Mycobacterium avium [1]): 95% | MIC90 (Mycobacterium avium [2]): 2 µg/mL (≈ 2.67 µM)

CCCCCCCCCCC#Cc1cn([C@H]2C[C@H](O)[C@@H](CO)O2)c(=O)[nH]c1=O
inhibition at 50 µg/mL (Mycobacterium avium [3]): 0% | inhibition at 100 µg/mL (Mycobacterium avium [4]): 75%

CCCCCCCCCCCCC#Cc1cn([C@H]2C[C@H](O)[C@@H](CO)O2)c(=O)[nH]c1=O
inhibition at 50 µg/mL (Mycobacterium avium [3]): 30% | inhibition at 100 µg/mL (Mycobacterium avium [4]): 75%

CCCCCC#Cc1cn([C@H]2C[C@H](O)[C@@H](CO)O2)c(=O)[nH]c1=O
inhibition at 100 µg/mL (Mycobacterium avium [4]): 25%

CO[C@H]1/C=C/O[C@@]2(C)Oc3c(C)c(O)c4c(O)c(c(/C=N/N5CCN(C)CC5)c(O)c4c3C2=O)NC(=O)/C(C)=C\C=C\[C@H](C)[C@H](O)[C@@H](C)[C@@H](O)[C@@H](C)[C@H](OC(C)=O)[C@@H]1C [RIFAMPIN]
inhibition at 2 µg/mL (Mycobacterium avium [1]): 90% | MIC90 (Mycobacterium avium [2]): 2 µg/mL (≈ 2.43 µM)

CCCCCCCCCCC#Cc1cn([C@H]2C[C@H](O)[C@@H](CO)O2)c(=O)nc1N
MIC90 (Mycobacterium avium [2]): 100 µg/mL (≈ 255 µM) | inhibition at 10 µg/mL (Mycobacterium avium [5]): 10% | inhibition at 50 µg/mL (Mycobacterium avium [3]): 60% | inhibition at 100 µg/mL (Mycobacterium avium [4]): 100%

CCCCCCCCC#Cc1cn([C@H]2C[C@H](O)[C@@H](CO)O2)c(=O)nc1N
inhibition at 10 µg/mL (Mycobacterium avium [5]): 20% | inhibition at 50 µg/mL (Mycobacterium avium [3]): 50% | inhibition at 100 µg/mL (Mycobacterium avium [4]): 75%

CCCCCCCCC#Cc1cn([C@H]2C[C@H](O)[C@@H](CO)O2)c(=O)[nH]c1=O
inhibition at 100 µg/mL (Mycobacterium avium [4]): 30%
